Laboratory results as given in ChEMBL document CHEMBL2202995, “Synthesis and SAR study of 4,5-diaryl-1H-imidazole-2(3H)-thione derivatives, as potent 15-lipoxygenase inhibitors” (Bioorg Med Chem, 2012).
pIC50: −log10 of the molar value.

Tests used:
[1] = tested on: Radical scavenging activity; test: Antioxidant activity of compound assessed as DPPH radical scavenging activity by colorimetric method; assay type: functional
Outline: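 DPPH colorimetric scavenging assay: DPPH solution mixed with an equal volume of compound dissolved in ethanol, several dilutions tested, ethanol as control. After 30 min at room temperature, absorbance read at 517 nm. IC50 obtained by regression analysis of the mean values.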

[2] = Inhibition of soybean 15-LOX assessed as peroxide level by DMAB-MBTH method; parameters: species or system Glycine max
Outline: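 Soybean lipoxygenase (SLO, 40,000 units/mL, 25 µL) and compound in ethanol preincubated 5 min at room temperature in 50 mM phosphate buffer pH 7.0; ethanol-only control. Reaction started with linoleic acid substrate in ethanol/100 mM KOH. After 7 min, 50 mM DMAB in 100 mM phosphate pH 7.0 was added, then MBTH/hemoglobin in phosphate pH 5.0, as colorimetric peroxide read-out.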

Structure (SMILES) | pIC50 [1] | pIC50 [2]
Cc1nc(N2CCN(C)CC2)nc2c1Nc1ccccc1S2 |  | 4.47
CSc1ccc(-c2[nH]c(=S)[nH]c2-c2ccc(F)cc2)cc1 | 4.31 | 3.87
Fc1ccc(-c2[nH]c(=S)[nH]c2-c2ccc(F)cc2)cc1 | 3.84 | 4.63
S=c1[nH]c(-c2ccc(Cl)cc2)c(-c2ccc(Cl)cc2)[nH]1 | 3.97 | 4.21
S=c1[nH]c(-c2ccccc2)c(-c2ccc(Cl)cc2)[nH]1 | 4.52 | 4.60
CSc1ccc(-c2[nH]c(=S)[nH]c2-c2ccc(Cl)cc2)cc1 | 4.67 | 4.71
S=c1[nH]c(-c2ccccc2)c(-c2ccccc2)[nH]1 | 4.31 | 4.82

Results, then the compound that gave them:

pIC50 [1] | pIC50 [2] | Structure (SMILES)
4.82 | 5.03 | COc1ccc(-c2[nH]c(=S)[nH]c2-c2ccc(N(C)C)cc2)cc1
5.21 |  | CC(Cc1ccc(O)c(O)c1)C(C)Cc1ccc(O)c(O)c1 (stereo not given) [NORDIHYDROGUAIARETIC ACID]
< 3.60 | < 3.60 | COc1ccc(-c2nc(SC)[nH]c2-c2ccc(Cl)cc2)cc1
4.81 | 4.83 | COc1ccc(-c2nc(S)[nH]c2-c2ccc(OC)cc2)cc1
4.06 | 4.86 | COc1ccc(-c2[nH]c(=S)[nH]c2-c2ccccc2)cc1
4.05 | 5.24 | CSc1ccc(-c2[nH]c(=S)[nH]c2-c2ccccc2)cc1
4.85 | 5.33 | COc1ccc(-c2[nH]c(=S)[nH]c2-c2ccc(Cl)cc2)cc1
4.24 | 4.96 | COc1ccc(-c2[nH]c(=S)[nH]c2-c2ccc(F)cc2)cc1
4.80 | 4.65 | CN(C)c1ccc(-c2[nH]c(=S)[nH]c2-c2ccc(Cl)cc2)cc1
